Only a selection was taken, and hits are over-represented in it overall.
Lung fibro prol – blocks proliferation of human lung fibroblasts | LL 47 human lung fibroblast viability, ATP luminescence; stronger effect = lower value | viability, % at 10 µM | 85,000 tested, 1.1% active;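 active means viability at or below 50% in the single dose screen; inactive means viability above 50%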;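 further: compound exposure lasted 72 h before the ATP readout; 100% = median luminescence of untreated cell-only wells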
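Times – overnight cell rest, 72 h compound treatment at 37 °C · Test system – human lung fibroblast line LL 47, low passage · Amount – 1,150 cells in each well · Controls – cell-only wells, no compound · Doses – 0.1% DMSO in all compound wells · Measured by – CellTiter-Glo luminescence · Buffer or medium – IMEM plus 15% FBS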
H69AR inhibit – growth inhibitors of human H69AR lung tumor cells; H69AR lung tumor viability, ATP luminescence, 72 h; stronger effect = lower value; viability, % at 10 µM; 85,000 tested, 6% active; AID 598;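 active means viability at or below 40%; inactive means viability above 40%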;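 further: multidrug resistant small cell line overexpressing MRP-1 efflux transporter; 100% = mean luminescence of untreated control wells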
HUVEC prolif 384 – human endothelial cell proliferation inhibition | HUVEC proliferation, CellTiter-Glo luminescence, 72 h; stronger effect = lower value | viability, % at 10 µM (by protocol) | 86,000 tested, 1.1% active | AID 648;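 active means viability at or below 30%; inactive means viability above 30%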;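 further: 100% = median luminescence of DMSO-only cell control wells on each plate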
HCT116 bCat-KO – beta-catenin-lacking colon tumor cell growth suppression. HCT116 beta-catenin knockout viability, CellTiter-Glo, 60 h; stronger effect = lower value. viability, % at 10 µM. 140,000 tested, 1.5% active;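 active means viability at or under a set limit, the compound median less 4 SD, cut at about 6% in these data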;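 further: 0% = Hyamine 1622 control at 20 µM and 100% = untreated cell control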
PTEN del growth – PTEN-deleted cell growth suppression. HCT116 PTEN-null viability, CellTiter-Glo, 60 h; stronger effect = lower value. 140,000 tested, 1.2% active. viability, % at 10 µM. AID 827;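 active means viability at or below a set limit, 4 SD under the median of all tested compounds, cut at about 3.7% in these data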;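 further: PTEN knockout HCT116 line with beta catenin targeted HCT116 as companion control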
Starred values were filed as active, the others as inactive; . = not tested or not shown.

SMILES	Lung fibro prol	H69AR inhibit	HUVEC prolif 384	HCT116 bCat-KO	PTEN del growth
COCCCN1C(=O)c2[nH]nc(-c3ccccc3O)c2C1c1ccc(Cl)cc1 (stereo not given)	88.8	.	89.0	42.3	36.2
COc1ccc2c(c1)C1CC(C)(NC(=O)C1C(=O)c1ccccc1)O2 (stereo not given)	102.2	91.6	106.9	99.9	92.5
Clc1ccc(N2CCN(c3ncnc4c3oc3ccccc34)CC2)cc1	116.8	65.1	27.4*	.	.
C=CCOc1c(Cl)cc(C2NC(=O)NC(C)=C2C(=O)OC)cc1Cl (stereo not given)	81.0	32.1*	77.3	53.7	63.5
COc1ccc(-n2c(=S)[nH]c3cc(C(=O)NCCCN4CCCC4=O)ccc3c2=O)cc1	93.3	98.2	92.1	5.2*	12.8
CCOC(=O)CN1C(=O)C(O)(CC(=O)c2cccc(OC)c2)c2ccccc21 (stereo not given)	95.0	27.6*	101.2	49.3	56.1
O=c1n(S(=O)(=O)c2cccc3cccnc23)c2ccccc2n1S(=O)(=O)c1cccc2cccnc12	85.9	81.6	77.2	80.7	75.1
Cc1nc2ccc(S(=O)(=O)NC(C(=O)Nc3nc4ccc(Cl)cc4s3)C(C)C)cc2s1 (stereo not given)	96.4	30.5*	96.3	48.8	53.5
CC(=O)c1cccc(NC(=O)NC(C)c2ccncc2)c1 (stereo not given)	95.4	89.7	92.7	102.8	93.2
COc1ccc(Cl)cc1C(=O)NCCN(C)C	98.5	93.0	93.6	100.5	100.6
Cn1cnnc1SCc1ccc(C(=O)n2ncc(C#N)c2N)cc1	94.4	93.0	88.5	99.1	104.3
COc1ccc(N2C(N)=C(C#N)C(c3cccnc3)C3=C2CC(C)(C)CC3=O)cc1 (stereo not given)	80.2	17.7*	65.4	68.7	67.3
Cc1cccc(C(=O)N2CCN(c3ncnc4c3cnn4-c3ccccc3)CC2)c1	97.8	74.0	91.9	71.5	68.0
COc1ccc(Cc2nnc(SCC(=O)N3CCc4ccccc4C3)o2)cc1	101.6	91.9	89.8	78.3	95.1
Cc1ccc(C)n1-c1ncn[nH]1	101.2	95.7	87.9	95.0	103.3
CC1CC(=O)N(c2ccc(NCc3ccccc3Cl)c([N+](=O)[O-])c2)C1=O (stereo not given)	.	.	.	100.8	97.2
Cc1ccc(C)c(S(=O)(=O)NCc2ccc(C(=O)N3CCC(Cc4ccccc4)CC3)cc2)c1	99.0	35.7*	60.4	81.9	63.5
CCOc1cc(N2CCOCC2)c(OCC)cc1NC(=O)c1cc(-c2ccco2)nc2ccccc12	9.1*	4.0*	14.9*	70.7	66.2
CN1CCN(CCCN2c3ccccc3Sc3ccc(C(F)(F)F)cc32)CC1	61.6	0.6*	2.4*	1.7*	1.5*
Cc1c(NC2=C(Cl)C(=O)N(c3ccccc3)C2=O)c(=O)n(-c2ccccc2)n1C	99.9	4.8*	105.6	92.6	85.0
CSc1nsc(/C=C/Nc2ccc(Cl)cc2)c1C#N	.	.	.	83.1	78.6
COc1cc(/C=C(\C#N)c2nc3ccccc3[nH]2)cc(Br)c1OCc1ccc(F)cc1	.	.	.	2.1*	2.1*
c1coc(CNc2ncnc3sc4c(c23)CCCCC4)c1	100.5	89.8	92.1	58.5	45.0
Cc1ccc(C)c(CSc2nnc([C@@H](N)C(C)C)o2)c1	104.7	90.5	94.8	108.8	105.6
COc1cccc(-n2nc3c(=O)n(Cc4ccccc4Cl)nc(C)c3c2C)c1	.	.	.	88.0	96.2
SMILES	Lung fibro prol	H69AR inhibit	HUVEC prolif 384	HCT116 bCat-KO	PTEN del growth
N#C/C(=C/c1ccc(Br)s1)C(=O)NCCc1c[nH]c2ccccc12	.	.	.	76.3	85.3
CCCN(CCC)C(=O)CC(c1ccccc1)c1cc(Br)ccc1O (stereo not given)	80.2	3.5*	65.6	83.9	71.8
O=C(Nc1ccccc1-c1nc2ccccc2s1)c1ccco1	82.8	37.2*	46.4	71.4	65.1
Cc1cc(/C=C2\SC(=Nc3ccc(F)cc3)NC2=O)c(C)n1-c1ccc(S(N)(=O)=O)cc1	.	.	.	9.7	2.8*
Cc1nn2c(NCCCN(C)C)c3c(nc2c1-c1ccccc1)CCC3	10.2*	6.6*	55.5	2.4*	1.7*
CCOc1cc(-n2cnnn2)c(OCC)cc1NC(=O)c1cc2ccc(N(CC)CC)cc2oc1=O	86.2	13.1*	34.2	.	.
CCOC(=O)c1ccc(N=Cc2nc(-c3ccccc3)oc2OC(C)=O)cc1	97.1	18.9*	55.0	89.6	94.4
Cc1cccc(C(C)C)c1NC(=O)C1CN(S(=O)(=O)c2ccccc2)CCN1S(=O)(=O)c1ccccc1 (stereo not given)	.	.	.	82.9	93.8
O=C(NCc1cccnc1)/C(=C\c1ccc(-c2cccc(Cl)c2)o1)S(=O)(=O)c1ccccc1	.	.	.	1.7*	1.7*
CCN(CC)c1ccc(/C=C2/SC(=O)N(C(C)C)C2=O)o1	.	.	.	5.6*	5.2
CCC1CCCCN1C(=O)CSc1nc2c([nH]c3ccccc32)c(=O)n1C (stereo not given)	105.3	33.5*	85.4	88.4	76.3
Cc1ccc2c(C)nc(Nc3nc(CSc4nnc(C)s4)cc(=O)[nH]3)nc2c1	45.6*	34.6*	16.6*	80.2	87.3
COCCNC(=O)COC(=O)/C=C/c1c(C)nn(Cc2ccc(Cl)cc2Cl)c1Cl	95.7	85.5	86.9	82.2	78.9
NCCc1ccc(O)c(O)c1	.	.	.	5.8*	22.4
CCC(C)C(=O)N1c2ccccc2C(=C2SC(C(=O)OC)=C(C(=O)OC)S2)C(=S)C1(C)C (stereo not given)	.	.	.	60.0	61.6
CC1CN(c2nc(-c3ccc(Br)cc3)nnc2-c2ccccc2)CC(C)N1 (stereo not given)	.	.	.	0.9*	1.0*
COc1cccc2c(=O)c(C/C=C(/C)Cl)c(C)[nH]c12	97.2	94.4	102.8	87.8	79.0
NN1C(=O)c2cccc3c(C(=O)O)ccc(c23)C1=O	.	.	.	89.6	96.5
Cc1ccc(C(=O)N/C(=C\c2ccc(-c3cc(Cl)ccc3Cl)o2)C(=O)NCc2cccnc2)cc1	.	.	.	32.8	25.8
C=CCn1c(SCC(=O)Nc2sccc2C(N)=O)nc2sc(CC)cc2c1=O	85.5	39.8*	73.1	70.7	74.5
Cc1cc(NCCCN2CCOCC2)n2ncc(-c3ccccc3)c2n1	86.4	25.8*	82.7	86.8	87.3
CCOC(=O)c1ccc(-c2ccc(C3Nc4ccccc4C(=O)N3O)o2)cc1 (stereo not given)	.	.	.	5.4*	5.6
Cc1cc(C)cc(C(=O)NCC(=O)OCC(=O)N(C)C2CCS(=O)(=O)C2)c1 (stereo not given)	.	.	.	85.3	92.9
O=C(Nc1ncnc2sc3c(c12)CCCCC3)c1ccc(F)cc1	74.3	39.6*	81.3	54.8	56.9
Cc1nc(Nc2nc(CSc3nc4ccccc4[nH]3)cc(=O)[nH]2)nc2ccccc12	.	.	.	3.6*	3.7*
